Assays:
Minimal PBPK model = type: in vivo, human
[1] = type: in vivo, human; conditions: for dose proportionality of PK: p.o. tablet dosing
In short: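 Plasma parent, M5 and M6 concentration-time data came from clinical studies. In healthy volunteers, dosing was i.v., 150–600 mg single-dose tablet p.o., or 300–750 mg multiple-dose tablet. In HCV patients, dosing was 50–300 mg single-dose or 50–400 mg multiple-dose capsule, or 300–450 mg multiple-dose tablet; 450 mg once daily gave Day 7 profiles with washout. Itraconazole DDI: healthy volunteers; HCV patients received 300 mg multiple-dose tablet plus 200 mg multiple-dose itraconazole.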

Row | Structure (SMILES) | share of unabsorbed uprifosbuvir dose metabolized into M5 (Minimal PBPK model; gut) [%] | share of unabsorbed uprifosbuvir dose metabolized into M6 (Minimal PBPK model; gut) [%] | share of unabsorbed uprifosbuvir dose metabolized into pseudo-M4 (Minimal PBPK model; gut) [%] | unabsorbed fraction of uprifosbuvir dose (metabolized in gut) (Minimal PBPK model; p.o., based on the model) [%] | uprifosbuvir dose estimated to reach the liver unchanged (Minimal PBPK model; p.o., based on the model) | effect of itraconazole coadministration on uprifosbuvir exposure ([1]; itraconazole DDI study, plasma) | effect of itraconazole coadministration on uprifosbuvir tmax ([1]; itraconazole DDI study, plasma) | dose proportionality of PK [1] | effect of itraconazole coadministration on early metabolite profile ([1]; itraconazole DDI, plasma)
1 | CC(C)OC(=O)[C@@H](C)N[P@@](=O)(OC[C@H]1O[C@@H](n2ccc(=O)[nH]c2=O)[C@](C)(Cl)[C@@H]1O)Oc1ccccc1 [uprifosbuvir] | 11 | 52 | 37 | 86 | about 14% | large increase in uprifosbuvir exposure | delayed time to reach maximum uprifosbuvir plasma concentration | dose proportional | –
2 | C[C@@]1(Cl)[C@H](O)[C@@H](CO)O[C@H]1n1ccc(=O)[nH]c1=O [M6] | – | – | – | – | – | – | – | not dose proportional | first M6 peak was almost absent

— publication PMC8302237 (CPT: Pharmacometrics & Systems Pharmacology, 2021)
